Experimental data reported in ChEMBL document CHEMBL1142970, “Inhibition of secreted phospholipase A2. 4-glycerol derivatives of 4,5-dihydro-3-(4-tetradecyloxybenzyl)-1,2,4-4H-oxadiazol-5-one with broad activities” (J Med Chem, 2007).

What was measured:
[1] = target: T1, Phospholipase A2, membrane associated (Homo sapiens, UniProt P14555); test: Inhibition of human group IIA PLA2 by fluorimetric assay
T1 sequence (P14555 whole entry): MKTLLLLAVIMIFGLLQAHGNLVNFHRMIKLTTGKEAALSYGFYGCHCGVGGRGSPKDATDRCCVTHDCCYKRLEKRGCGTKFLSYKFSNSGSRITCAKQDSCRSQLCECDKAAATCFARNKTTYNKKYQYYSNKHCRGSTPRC
In short: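 Fluorimetric (Radvanyi method): 1 ng synthetic hGIIA sPLA2 in 1 mL of 50 mM Tris-HCl pH 7.5, 100 mM NaCl, 1 mM EGTA, 0.1% fatty acid-free BSA, 2 µM β-pyC-10-PG. Inhibitor added in ethanol or DMSO after BSA. Reaction started with 10 mM CaCl2 (final), fluorescence rise followed 2 min.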

[2] = Lipophilicity, log P of the compound; assay type: physicochemical; details: octanol/water
In short: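 log P calculated from Rekker's hydrophobic fragmental constants.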

[3] = target: Phospholipase A2, major isoenzyme (Sus scrofa, UniProt P00592); test: Inhibition of pig group IB PLA2 by fluorimetric assay
Sequence of Phospholipase A2, major isoenzyme (P00592 whole entry): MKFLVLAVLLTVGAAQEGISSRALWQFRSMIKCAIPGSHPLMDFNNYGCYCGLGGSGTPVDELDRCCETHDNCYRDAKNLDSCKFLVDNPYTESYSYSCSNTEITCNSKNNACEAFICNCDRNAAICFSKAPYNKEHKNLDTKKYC
In short: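 Porcine pancreatic sPLA2, 60 ng per 1 mL, in 50 mM Tris-HCl pH 7.5, 100 mM NaCl, 1 mM EGTA, 0.1% fatty acid-free BSA, 2 µM pyrene substrate β-pyC-10-PG. Inhibitor in ethanol or DMSO added after BSA. Activity as µmol hydrolyzed/min/mg, giving 50%-inhibition concentration.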

Phospholipase A2 group V = target: T2, Phospholipase A2 group V (Homo sapiens, UniProt P39877); test: Inhibition of human group V PLA2 in [3H]oleate-labeled Escherichia coli membrane by radiometric assay
T2 sequence (P39877 whole entry): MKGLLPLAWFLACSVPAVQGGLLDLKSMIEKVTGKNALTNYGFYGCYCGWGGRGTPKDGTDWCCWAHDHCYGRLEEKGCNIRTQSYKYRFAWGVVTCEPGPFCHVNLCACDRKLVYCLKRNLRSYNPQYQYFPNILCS
In short: (§1)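 Incubation 30-60 min, time adjusted for linear hydrolysis. Stopped with 0.1 M EDTA pH 8.0/1% BSA, centrifuged 10 000g, supernatant counted. Enzyme-free controls subtracted. IC50 obtained after 10 µM screen.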

[4] = target: T3, Group 10 secretory phospholipase A2 (Homo sapiens, UniProt O15496); test: Inhibition of human group X PLA2 in [3H]oleate-labeled Escherichia coli membrane by radiometric assay; in short: as §1
T3 sequence (O15496 whole entry): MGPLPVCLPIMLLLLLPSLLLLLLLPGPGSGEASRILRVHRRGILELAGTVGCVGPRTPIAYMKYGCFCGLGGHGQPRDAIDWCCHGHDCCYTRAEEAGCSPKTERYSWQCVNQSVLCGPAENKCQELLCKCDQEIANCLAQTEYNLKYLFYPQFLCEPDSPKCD

[5] = target: T1, Phospholipase A2, membrane associated; test: Inhibition of human group IIA PLA2 in [3H]oleate-labeled Escherichia coli membrane by radiometric assay; in short: as §1
Phospholipase A2 = Phospholipase A2 (Homo sapiens, UniProt P04054); test: Inhibition of human group IB PLA2 in [3H]oleate-labeled Escherichia coli membrane by radiometric assay; in short: as §1
Sequence of Phospholipase A2 (P04054 whole entry): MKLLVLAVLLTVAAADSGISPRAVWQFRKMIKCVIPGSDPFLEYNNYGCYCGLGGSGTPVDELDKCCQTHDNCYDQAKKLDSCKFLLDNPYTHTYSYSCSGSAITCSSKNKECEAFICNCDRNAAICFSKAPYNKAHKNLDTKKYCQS

| IC50 [1] [µM] | logP ([2]; read-out: LogP) | IC50 [3] [µM] | logP [2] | IC50 (Phospholipase A2 group V) [µM] | IC50 [4] [µM] | IC50 [5] [µM] | IC50 (Phospholipase A2) [µM] | Compound |
| --- | --- | --- | --- | --- | --- | --- | --- | --- |
| 4 | 7.08 | > 100 | – | – | – | – | – | CCCCCCCCCCCCCCOc1ccc(Cc2noc(=O)[nH]2)cc1 |
| 0.33 | – | > 50 | 11.8 | – | – | – | – | CCCCCCCCCCCCCCO[C@@H](COc1ccc(-c2nc(=O)o[nH]2)cc1)COC(c1ccccc1)(c1ccccc1)c1ccccc1 |
| 0.28 | – | > 100 | 11.5 | 0.55 | 1 | 1 | 10 | CCCCCCCCCCCCCCOC(COCCCCCCCCCC)COc1ccc(-c2nc(=O)o[nH]2)cc1 (stereo not drawn) |
| 2.1 | 7.64 | 39.9 | – | – | – | – | – | CCCCCCCCCCCCCCOC(COc1ccc(Cc2nc(=O)o[nH]2)cc1)COc1ccc(Cc2nc(=O)o[nH]2)cc1 |
| 47.7 | 7.05 | > 100 | – | – | – | – | – | CCCCCCCCCCCCCCOC(COc1ccc(-c2nc(=O)o[nH]2)cc1)COc1ccc(-c2nc(=O)o[nH]2)cc1 |
| 30.5 | 2.97 | > 100 | – | – | – | – | – | CCCCCOC(COc1ccc(Cc2noc(=O)[nH]2)cc1)COc1ccc(Cc2noc(=O)[nH]2)cc1 |
| 76.7 | 6.51 | > 100 | – | – | – | – | – | O=c1nc(-c2ccc(OCC(COCCCCc3ccccc3)OCCCCc3ccccc3)cc2)[nH]o1 (racemic) |
| 11.6 | 7.12 | > 100 | – | – | – | – | – | CCCCCCCOCC(COc1ccc(Cc2noc(=O)[nH]2)cc1)OCCCCCCC (racemic) |
| 2.7 | – | > 100 | 9.18 | – | – | – | – | CCCCCCCCCOCC(COc1ccc(Cc2noc(=O)[nH]2)cc1)OCCCCCCCCC (racemic) |
| 56 | 6.59 | > 100 | – | – | – | – | – | CCCCCCCCCCCCCCOC(CO)COc1ccc(-c2noc(=O)[nH]2)cc1 (racemic) |
| 0.28 | – | 5.6 | 10.1 | 2 | 5.3 | 5 | 18 | CCCCCCCCCCCCCCOC(COc1ccc(-c2noc(=O)[nH]2)cc1)COC(c1ccccc1)c1ccccc1 (racemic) |
| 3.1 | 7.64 | 57.8 | – | – | – | – | – | CCCCCCCCCCCCCCOCC(COc1ccc(Cc2nc(=O)o[nH]2)cc1)Oc1ccc(Cc2nc(=O)o[nH]2)cc1 (racemic) |
| 2.2 | 8.56 | 39 | – | – | – | – | – | CCCCCCCCCCCCCCOC(COCc1cccc(OC)c1)COc1ccc(-c2nc(=O)o[nH]2)cc1 (racemic) |
| 14.8 | 8.48 | > 25 | – | > 100 | 14 | > 100 | > 100 | CCCCCCCCCCCCCCOC(COCc1ccccc1)COc1ccc(-c2noc(=O)[nH]2)cc1 (racemic) |
| 29.8 | 7.34 | > 40 | – | – | – | – | – | CCCCCCCCCCCCCCOC(COCC)COc1ccc(-c2noc(=O)[nH]2)cc1 (racemic) |
| 8.3 | 8.72 | > 100 | – | – | – | – | – | CCCCCCCCCCCCCCOC(COCCCCC)COc1ccc(-c2noc(=O)[nH]2)cc1 (racemic) |
| 0.15 | – | 36.6 | 11 | 1 | 0.9 | 1.15 | 8.7 | CCCCCCCCCCCCCCCCCCOC(COCc1ccc(C#N)cc1)COc1ccc(Cc2noc(=O)[nH]2)cc1 (racemic) |
| 0.29 | – | 2.2 | 10 | 22 | 12 | 26 | 15 | CCCCCCCCCCCCCCOC(COCCCCc1ccccc1)COc1ccc(-c2noc(=O)[nH]2)cc1 (racemic) |
| 1.1 | 8.94 | 9.6 | – | 1.73 | 5 | 7.6 | 7.6 | CCCCCCCCCCCCCCOC(COCc1ccc(C#N)cc1)COc1ccc(Cc2nc(=O)o[nH]2)cc1 (racemic) |
| 0.9 | – | > 50 | 11.8 | 0.66 | 1.25 | 2 | 5.75 | CCCCCCCCCCCCCCOC(COc1ccc(-c2noc(=O)[nH]2)cc1)COC(c1ccccc1)(c1ccccc1)c1ccccc1 (racemic) |
| 50.9 | 6.3 | > 100 | – | – | – | – | – | CCCCCCCOCC(COc1ccc(-c2noc(=O)[nH]2)cc1)OCCCCCCC (racemic) |
| 21 | 7.05 | 63.6 | – | – | – | – | – | CCCCCCCCCCCCCCOCC(COc1ccc(-c2noc(=O)[nH]2)cc1)Oc1ccc(-c2noc(=O)[nH]2)cc1 (racemic) |

| Compound | IC50 [1] [µM] | logP ([2]; read-out: LogP) | IC50 [3] [µM] | logP [2] | IC50 (Phospholipase A2 group V) [µM] | IC50 [4] [µM] | IC50 [5] [µM] | IC50 (Phospholipase A2) [µM] |
| --- | --- | --- | --- | --- | --- | --- | --- | --- |
| Cc1c(C(=O)C(N)=O)c2c(OCC(=O)O)cccc2n1Cc1ccccc1-c1ccccc1 | – | – | – | – | 0.27 | 4.57 | 0.18 | 3.3 |
